Experiment [1] deals with T1, Prostaglandin E synthase (Homo sapiens, UniProt O14684).
T1 sequence (O14684 whole entry): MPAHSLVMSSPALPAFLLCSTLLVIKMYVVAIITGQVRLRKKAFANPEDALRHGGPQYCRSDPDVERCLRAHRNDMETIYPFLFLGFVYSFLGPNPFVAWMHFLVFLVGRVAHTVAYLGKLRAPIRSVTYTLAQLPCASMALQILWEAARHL
Nature of the experiment: Inhibition of mPGES-1 in microsomes isolated from IL-1beta-stimulated human A549 cells using PGH2 as substrate preincubated for 15 mins followed by substrate addition measured after 1 min by RP-HPLC method. Type of experiment: cell-free. In short, it runs like this:
(§1)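 mPGES-1 source: microsomes of A549 cells stimulated 48 h with IL-1β (1 ng/ml), sonicated, spun 10,000×g 10 min then 174,000×g 1 h at 4 °C. Diluted in 0.1 M potassium phosphate pH 7.4 with 2.5 mM glutathione. Compound or DMSO vehicle added 15 min at 4 °C, then 20 µM PGH2 for 1 min at 4 °C. Stopped with FeCl2/citric acid plus 11β-PGE2. PGE2 measured by solid-phase extraction and RP-HPLC.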

Experiment [2] has as its target T2, Prostaglandin E synthase (Homo sapiens) (UniProt O14684).
T2 sequence (whole entry): T1 sequence (O14684 whole entry)
Briefly: Inhibition of mPGES-1 in microsomes isolated from IL-1beta-stimulated human A549 cells at 10 uM using PGH2 as substrate preincubated for 15 mins followed by substrate addition measured after 1 min by RP-HPLC method relative to control. It counts as cell-free. The method in brief:
as §1

One may read the IC50 as the concentration at which inhibition is half-maximal. Lower therefore signals greater potency in that assay. For orientation: inhibition means how much of the control response was suppressed. Read a high inhibition as a strong effect.

`O=C(Oc1cccc2c1C(=O)c1nc3nonc3nc1-2)c1ccccc1` showed an IC50 in experiment [1] of 4.6 µM. This molecule had an inhibition in experiment [2] of 70%. On the same counts, the results for `O=C(Oc1ccc2c(c1)C(=O)c1nc3nonc3nc1-2)c1ccccc1` are 2.4 µM and 85%. In experiment [2], `CC(=O)O/N=C1\C=Cc2c(no[n+]2[O-])C1=O` yielded an inhibition of 20%. Still for that read-out and setting: as for `O=C1c2ccccc2-c2nc3nonc3nc21`, the figure is 30%. The molecule `O=C1c2ccc(O)cc2-c2nc3nonc3nc21` came in with an inhibition in experiment [2] of 30%. On the same count and under the same terms, as for `O=C1c2nc3nonc3nc2-c2cccc(O)c21`, the figure is 5%. For the molecule `O=C(Oc1ccc2c(c1)-c1nc3nonc3nc1C2=O)c1ccccc1`, the IC50 in experiment [1] stood at 2.4 µM. This molecule gave an inhibition in experiment [2] of 70%. In experiment [2], `O=C1c2cc(O)ccc2-c2nc3nonc3nc21` gave an inhibition of 15%.

Values taken from ChEMBL document CHEMBL4041473, “Identification of novel microsomal prostaglandin E2 synthase-1 (mPGES-1) lead inhibitors from Fragment Virtual Screening” (Eur J Med Chem, 2017).
